# Reference: article PMC6542785 (Acta Pharmaceutica Sinica. B, 2018)
# Columns and labels:
# Type in all cases: cell-based, human
# [1] = system: mitochondria of HeLa cells; assay: Mitochondria targeting, quantification in isolated mitochondria; settings: 10 μg/mL Dox equivalent, flow cytometry, n=3
# Method in brief: (§1)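 HeLa cells (DMEM) or MCF-7 cells (RPMI-1640), both with 10% FBS, grown at 37 °C, 5% CO2 and treated in 12-well plates with test compound (10 μg/mL Dox equivalent). Collected into mitochondria extraction reagent on ice for 10 min, then homogenised. Spun at 600×g for 10 min; supernatant spun at 11,000×g for 10 min. Pelleted mitochondria analysed for Dox by flow cytometry.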
# MCF-7/ADR cells = assay: Dox efflux assay
# Method in brief: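 MCF-7/ADR and MCF-7 cells, in RPMI-1640 with 10% FBS and penicillin/streptomycin (1 μg/mL doxorubicin added to maintain the ADR line), loaded with test compound (10 µg/mL Dox equivalent) for 4 h. Washed, then chased in fresh drug-free medium for 2 or 4 h at 37 °C. Collected and PBS-washed; retained Dox read by flow cytometry. Efflux ratio from retained versus initial uptake; mean ± SD, n=3.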
# [2] = system: mitochondria of MCF-7 cells; assay: Mitochondria targeting, quantification in isolated mitochondria; settings: 10 μg/mL Dox equivalent, flow cytometry, n=3
# Method in brief: as §1
compound,measurement,setting,value
"COc1cccc2c1C(=O)c1c(O)c3c(c(O)c1C2=O)C[C@@](O)(C(=O)CO)C[C@@H]3O[C@H]1C[C@H](N)[C@H](O)[C@H](C)O1 [Dox, doxorubicin]",mitochondria distribution,[1],< 5%
same,"Dox efflux rate in MCF-7/ADR, fold higher than in MCF-7 cells",MCF-7/ADR cells; 2 h in drug-free medium after 4 h loading,1.74 fold
same,"Dox efflux rate in MCF-7/ADR, fold higher than in MCF-7 cells",MCF-7/ADR cells; 4 h in drug-free medium after 4 h loading,2.08 fold
same,mitochondria distribution,[2],< 5%
